Compound activity from PubChem BioAssay.
Runt-CBFb FRET: Runt domain-CBFb interaction inhibition; Q01196+Q13951; AID 1496; Cerulean-Runt/Venus-CBFb FRET ratio 530/480, 1 h; inhibition, % at 20 µM; 0.46% of 220,000 active;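 active = inhibition over about 50% at 20 µM in the single-dose screen, limit read from the data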
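Measured by: fluorescence energy transfer, 422 nm excitation, 530/480 nm emission; Assay system: Cerulean-Runt domain; Medium: Tris pH 7.5 buffer with BSA; Measure: loss of energy transfer signal; Controls: 5 µM unlabeled CBFb as full-inhibition high control; Incubation: protein complex preformed 1 h, compound exposure 1 h, room temperature, dark.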
Runt-SMMHC FRET: Runt domain-CBFb-SMMHC interaction inhibition | inhibition, % at 20 µM | 0.74% of 220,000 active | Cerulean-Runt/Venus-CBFb-SMMHC FRET ratio 530/480, 1 h;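 active = mean inhibition across duplicate retests at 20 µM reaching about 50%, limit read from the data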;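 note: inhibitors lower the FRET ratio by blocking Runt binding to CBFb-SMMHC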
HDAC3 inhib: inhibitors of human histone deacetylase 3. O15379. recombinant HDAC3, fluorogenic peptide/trypsin coupled, fluorescence. inhibition, % at 8.3 µM. 0.15% of 320,000 active. AID 2718; in the data active = inhibition above about 26%, passing the limit was not always enough; inconclusive = no clear call, values can overlap the other calls
Target sequence (O15379 whole entry, looked up): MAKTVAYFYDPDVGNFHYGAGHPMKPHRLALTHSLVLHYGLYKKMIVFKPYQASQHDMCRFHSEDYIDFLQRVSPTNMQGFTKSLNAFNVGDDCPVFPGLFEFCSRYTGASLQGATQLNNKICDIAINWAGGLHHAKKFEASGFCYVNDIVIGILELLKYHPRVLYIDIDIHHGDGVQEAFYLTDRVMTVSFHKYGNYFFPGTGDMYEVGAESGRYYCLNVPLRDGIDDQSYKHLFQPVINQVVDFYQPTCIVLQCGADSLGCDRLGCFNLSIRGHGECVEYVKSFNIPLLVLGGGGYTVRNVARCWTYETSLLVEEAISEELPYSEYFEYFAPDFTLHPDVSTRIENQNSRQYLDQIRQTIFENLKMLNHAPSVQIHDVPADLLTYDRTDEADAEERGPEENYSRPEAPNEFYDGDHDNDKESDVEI
LANA-H2B inh: blocks KSHV LANA binding to histone H2A/H2B; Q9QR71; cell-free LANA-H2A/H2B peptide, fluorescence polarization; inhibition, % (concentration not given with the values); 0.6% of 320,000 active; in the data active = inhibition mostly above about 10%, no sharp cut-off; inactive = mostly below about 6.7%
RanGTP-Impb inh: inhibitors of RanGTP-importin-beta interaction, primary screen, biochemical, FRET, CFP-Ran, YFP-importin-beta, homogeneous. AID 2216. 1.1% of 300,000 active. cell-free CFP-Ran/YFP-importin-beta FRET ratio. inhibition, % (no concentration beside the values);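 active = more than half of the replicate wells show a fall in the fluorescence ratio signal beyond about 16%, limit read from the data, passing the limit was not always enough; inconclusive = exactly half of the replicate wells pass the set limit; inactive = fewer than half of replicates pass the limit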
CaV13 ICDI inh: Primary screen for inhibitors of IQ motif and Ca2+-dependent inactivation inhibitor domain binding in CACNA1D, Förster resonance energy transfer in living cells, …; 0.098% of 340,000 active; HEK cells, CFP/YFP FRET ICDI-IQ, plate reader, 10 min; percent FRET-ratio fall versus neutral wells; inhibition, % at 12.3 µM; AID 743397;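 active = mean replicate inhibition of at least 30% and at least 1% of replicates passing that level; inconclusive = only one of the two criteria is met; inactive = neither criterion is met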
Numbers stand for hits; - = inactive; ? = inconclusive; . = no result shown; + = active, no number. Most compounds without a hit are left out; they make up all but 1.9% or so of the library.

SMILES	Runt-CBFb FRET	Runt-SMMHC FRET	HDAC3 inhib	LANA-H2B inh	RanGTP-Impb inh	CaV13 ICDI inh
Cc1cc(N)n2nc(C)c(-c3ccc(Cl)cc3)c2n1	-	-	-	-	-	-
COCCCNC(=O)/C(C#N)=C/c1c(N2CCN(c3ccccc3)CC2)nc2c(C)cccn2c1=O	.	.	-	-	32	-
COc1cccc(-c2noc(-c3ccoc3C)n2)c1	-	-	-	-	-	-
COc1cccc(C(=O)NC2CC3CCCC(C2)N3CC(=O)Nc2ccccc2)c1 (stereo not given)	-	-	-	-	?	-
Cc1ccc(S(=O)(=O)NC(=O)NCCCN2CCOCC2)cc1	.	.	-	-	-	-
COc1ccc(-c2c(C#N)c(N)nc3sc(C(=O)c4ccccc4)c(N)c23)cc1	-	-	-	-	-	-
COC(=O)c1cc2c(=O)n3ccccc3nc2n(C)c1=N	-	-	.	.	.	.
Cc1ccc(NC(=O)Cn2sc3nc(C)cc(C)c3c2=O)c(Cl)c1	-	51	-	-	-	-
N#C/C(=C\c1c(N2CCCCC2)nc2ccccn2c1=O)C(=O)NCc1ccco1	65.1	-	-	-	-	-
Nc1ccccc1C(=O)NNC1=C(C(=O)C(F)(F)F)CCC1	-	-	45.9	-	-	-
Cc1cccn2c(=O)c3cc(C(=O)NCC4CCCO4)c(=N)n(Cc4cccnc4)c3nc12 (stereo not given)	-	57	-	-	.	-
CSc1nc2ccc(Cl)cc2[nH]1	-	-	-	-	-	-
O=C(Nc1ccccn1)N1CCOCC1	-	-	-	-	-	-
O=C1[C@H](CC[C@H](O)c2ccc(F)cc2)[C@@H](c2ccc(O)cc2)N1c1ccc(F)cc1	-	-	-	-	?	.
O=C(O)c1cccc(-n2cccc2/C=C2\NC(=O)N(Cc3ccc(F)cc3)C2=O)c1	-	-	-	-	-	-
CCOC(=O)c1ccc(N2CSC3=C(C#N)C(c4cccs4)CC(=O)N3C2)cc1 (stereo not given)	-	-	31	-	-	-
COc1cc(C(=S)N2CCCC2)ccc1O	-	66	-	-	-	-
Nc1nc(CCOc2ccc(F)cc2)cs1	-	-	.	.	-	-
CC(=O)c1cc2c(cc1N/C(=N/S(=O)(=O)c1ccc(C)cc1)c1ccc(Cl)cc1)OCO2	-	-	-	-	-	-
Oc1cc2c(cc1O)C1c3ccc(O)c(O)c3OCC1(O)C2 (stereo not given)	62.9	58.6	-	-	.	.
CCOC(=O)c1c(/N=C/N(C)C)sc(C)c1C	-	-	-	-	-	-
O=C(Cn1cc(C(F)(F)F)ccc1=O)Nc1cccc(S(=O)(=O)N2CCOCC2)c1	-	-	-	22	-	-
CCCCCCC(=O)N(O)C1CC(=O)N(Cc2ccccc2)C1=O (stereo not given)	-	-	78	-	.	-
O=C1OCCC1Sc1nc2ccccc2n1Cc1ccccc1 (stereo not given)	-	-	-	-	-	.
COc1ccc(Br)cc1S(=O)(=O)n1ccnc1C	-	-	-	-	-	-
SMILES	Runt-CBFb FRET	Runt-SMMHC FRET	HDAC3 inhib	LANA-H2B inh	RanGTP-Impb inh	CaV13 ICDI inh
Cc1ccc(S(=O)(=O)N2CCN(C(=O)Cn3nc(C(=O)O)c4ccccc4c3=O)CC2)cc1	-	-	-	-	-	-
COc1ccc2c(c1OC)C(=O)N(c1ccc3c(c1)CCC3)C2=O	-	-	-	-	-	-
CC(=O)COc1ccc2cc(-c3ccccc3)c(=O)oc2c1	.	.	-	-	-	-
CCC(=O)NC(Nc1sc2c(c1C(=O)OC)CCN(C)C2)(C(F)(F)F)C(F)(F)F	-	61	-	-	66	.
CSc1ccccc1NC(=S)Nc1ccc(S(N)(=O)=O)cc1	-	-	-	-	?	-
O=Cc1sc([O-])nc1-[n+]1ccc2ccccc2c1	-	-	-	-	28	.
Cc1cccc2cc(C#N)c(NCCNS(=O)(=O)c3ccc4c(c3)OCCO4)nc12	-	76	-	-	?	-
Cc1cccn2c(=O)c(/C=C(\C#N)C(=O)NCc3ccco3)c(N3CCCCC3)nc12	64.7	59.5	-	-	-	-
Cc1cc(NC(=S)NC(=O)c2ccco2)c2ccccc2n1	-	-	-	16.6	-	-
Cc1c(Cc2ccccc2)c(=O)oc2c(C)c(OC(C)C(=O)N[C@@H](Cc3ccccc3)C(=O)O)ccc12 (stereo not given in full)	.	.	-	-	-	.
CCCOc1ccc(C(F)(F)F)cc1NC(=O)CN1C(=O)C(=O)N(CC)C1=O	.	.	-	-	.	-
Cc1nc2sc(C(=O)c3ccccc3)c(N)c2c(C)c1C	53.9	-	-	-	-	-
N#Cc1c(N)n(-c2ccc(C(=O)O)cc2)c2nc3ccccc3nc12	92	82	-	-	50	-
CCCOc1ccc(-c2c(=O)n(OCC(=O)OCC)c3ccccc3[n+]2[O-])cc1	.	.	33.6	-	-	-
Cc1c(O)ccc2c(CN3CCOCC3)cc(=O)oc12	.	.	-	-	53	-
CCOC(=O)C(C)Sc1nc2c(c(-c3cccs3)c1C#N)CCC2 (stereo not given)	-	-	-	-	109	-
COc1cc(OC)c(C2CC(=O)N3CN(c4ccc(C)cc4)CSC3=C2C#N)cc1OC (stereo not given)	101	101	-	-	-	-
CC(C)(C)c1nnc(SCC(=O)Nc2ccc(N3CCCCC3)cc2)n1N	.	.	-	+	.	-
CN(C)N1C(N)=C(C#N)C(c2ccccc2Cl)C2=C1CCCC2=O (stereo not given)	.	.	-	-	-	-
COc1ccc([N+](=O)[O-])cc1NC(=O)CSc1ccc2ccccc2c1	-	-	-	-	-	-
CC(C)N1CCc2c(sc(NC(=O)c3ccc(S(=O)(=O)N4CCOCC4)cc3)c2C#N)C1	-	-	-	-	43	.
Cc1ccc(NC(=O)CSCC(=O)N(CCC(C)C)c2c(N)n(Cc3ccccc3)c(=O)[nH]c2=O)cc1	.	.	.	.	.	-
